Calls of active or inactive are those of the source. The rule behind the calls is not given here.
Experiments:
Mus musculus [1] = assay: Acid-insoluble DNA incorporation in mouse Mecca lymphosarcoma ascite tumor allografted in AKD2F1 mouse assessed per mg of DNA at 2.6 umol, ip after 4 hrs by scintillation counting analysis; format: functional
Procedure, shortened: (§1)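 Female AKD2F1 mice (groups of 3) bearing 4-day Mecca lymphosarcoma ascites tumors; 2.6 μmol [35S]nucleoside ip, repeated after 2 h; peritoneal cells washed out 2 h later. Acid-insoluble nucleic acid extracted in 10% NaCl at 100 °C, RNA removed by alkali; DNA digested with DNase I then phosphodiesterase I at 37 °C; paper chromatography, spots counted by scintillation.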

Mus musculus [2] = species: Mus musculus; assay: Acid-insoluble DNA incorporation in mouse Mecca lymphosarcoma ascite tumor allografted in AKD2F1 mouse assessed as detection of [35S] in nucleoside at 2.6 umol after 4 hrs by scintillation counting analysis; format: functional; procedure, shortened: as §1
Mus musculus [3] = species: Mus musculus; assay: Acid-insoluble DNA incorporation in mouse Mecca lymphosarcoma ascite tumor allografted in AKD2F1 mouse assessed as detection of [35S] in nucleotide at 2.6 umol after 4 hrs by scintillation counting analysis; format: functional; procedure, shortened: as §1
Mus musculus [4] = species: Mus musculus; assay: Acid-soluble DNA incorporation in mouse Mecca lymphosarcoma ascite tumor allografted in AKD2F1 mouse assessed as detection of [35S] in nucleoside per mg of DNA at 2.6 umol after 4 hrs by scintillation counting analysis; format: functional
Procedure, shortened: (§2)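 Same mouse dosing as the DNA study: 2.6 μmol [35S]nucleoside ip twice, 2 h apart, to AKD2F1 mice carrying Mecca lymphosarcoma ascites; cells harvested 2 h after the second dose. Acid-soluble fraction chromatographed on paper in 5% KH2PO4 with mercaptoethanol; nucleoside and nucleotide spots scintillation-counted, expressed per mg DNA.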

Mus musculus [5] = species: Mus musculus; assay: Acid-soluble DNA incorporation in mouse Mecca lymphosarcoma ascite tumor allografted in AKD2F1 mouse assessed as detection of [35S] in nucleotide per mg of DNA at 2.6 umol after 4 hrs by scintillation counting analysis; format: functional; procedure, shortened: as §2
Mus musculus [6] = species: Mus musculus; assay: Acid-soluble DNA incorporation in mouse Mecca lymphosarcoma ascite tumor allografted in AKD2F1 mouse assessed as wheat germ 3'-nucleotidase-mediated nucleotide hydrolysis at 2.6 umol after 1 hr; format: functional; design: scale not given: the % may be the effect or the level left
Procedure, shortened: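 Acid-soluble fraction from mice dosed ip with 2.6 μmol [35S]nucleoside twice, 2 h apart. Aliquot treated with nucleotidase-free phosphodiesterase (pH 8.6, 1 h, 37 °C), then wheat germ 3'-nucleotidase (4 units, pH 5, 1 h, 37 °C); separated by paper chromatography and counted.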

Mus musculus [7] = species: Mus musculus; assay: Acid-soluble DNA incorporation in mouse Mecca lymphosarcoma ascite tumor allografted in AKD2F1 mouse assessed as snake venome 5'-nucleotidase-mediated nucleotide hydrolysis at 2.6 umol after 2 hrs; format: functional; design: scale not given: the % may be the effect or the level left
Procedure, shortened: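 Female AKD2F1 mice bearing 4-day Mecca lymphosarcoma ascites were used in groups of three. Aliquots of the acid-soluble fraction were digested with crude Crotalus adamanteus venom (phosphodiesterase plus 5'-nucleotidase) for 2 h at 37 °C.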

[8] = Stability in RPMI 1640 assessed as formation of thioguanine after 24 hrs in presence of 10% dialyzed horse serum; format: physicochemical
Procedure, shortened: (§3)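 Nucleosides incubated without cells in RPMI 1640 containing 10% fetal calf serum or 10% dialyzed horse serum, 20 min or 24 h; cleavage to thioguanine monitored.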

[9] = Stability in RPMI 1640 after 24 hrs in presence of 10% fetal calf serum; format: physicochemical; details: cattle; procedure, shortened: as §3
[10] = Stability in RPMI 1640 after 20 mins in presence of 10% fetal calf serum; format: physicochemical; details: cattle; procedure, shortened: as §3
WIL2 [11] = assay: Stability in human WIL2 cells assessed as formation of thioguanine; format: ADME, cell-based
Procedure, shortened: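 WI-L2 cells incubated with labeled nucleoside; [35S]thioguanine formed was measured.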

WIL2 [12] = assay: Antiproliferative activity against human WIL2 cells assessed as decrease in cell number at 100 to 300 uM measured every 24 hrs by electronic particle counting analysis in presence of 10% dialyzed horse serum; format: functional, cell-based
Procedure, shortened: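 WI-L2 cells in RPMI 1640 + 10% dialyzed horse serum with penicillin/streptomycin; log-phase cells (2×10^5/mL) mixed 1:1 with double-strength drug medium at several concentrations, duplicate cultures, counted every 24 h by electronic particle counter.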

Nc1nc2c(ncn2[C@@H]2C[C@H](CO)[C@@H](CO)O2)c(=S)[nH]1
Activity (Mus musculus [1]): 2.42 nmol | Activity (Mus musculus [2]): 91% | Activity (Mus musculus [3]): 9% | Activity (Mus musculus [4]): 15.6 nmol | Activity (Mus musculus [5]): 29.8 nmol | Activity (Mus musculus [6]): 0% | Activity (Mus musculus [7]): 95.2% | Stability [8]: Stable | Stability [9]: Unstable | Stability [10]: Stable | Stability (WIL2 [11]): Stable | Activity (WIL2 [12]): Active

Nc1nc2c(ncn2[C@@H]2C[C@H](O)[C@@H](CO)O2)c(=S)[nH]1
Activity (Mus musculus [1]): 0.84 nmol | Activity (Mus musculus [2]): 60% | Activity (Mus musculus [3]): 40% | Activity (Mus musculus [4]): 10.4 nmol | Activity (Mus musculus [5]): 6.4 nmol | Activity (Mus musculus [6]): 2% | Activity (Mus musculus [7]): 95.7% | Stability [8]: Stable | Stability [9]: Unstable | Stability [10]: Stable | Stability (WIL2 [11]): Stable | Activity (WIL2 [12]): Active

Nc1nc2c(ncn2[C@H]2C[C@H](CO)[C@@H](CO)O2)c(=S)[nH]1
Activity (Mus musculus [1]): 2.36 nmol | Activity (Mus musculus [2]): 90% | Activity (Mus musculus [3]): 10% | Activity (Mus musculus [4]): 29.1 nmol | Activity (Mus musculus [5]): 30.3 nmol | Activity (Mus musculus [6]): 0% | Activity (Mus musculus [7]): 94.8% | Stability [8]: Stable | Stability [9]: Unstable | Stability [10]: Stable | Stability (WIL2 [11]): Stable
